Most compounds without a hit are left out; they make up all but 2.2% or so of the library.
SKN-1 block: suppressors of acrylamide-induced Pgst-4::GFP reporter in worms, primary screen, SKN-1 inhibitor project, whole organism, uHTS, GFP/RFP fluorescence ratio, strain VP596. AID 624304, 2012. C. elegans VP596 Pgst-4::GFP/RFP ratio, 24 h. inhibition, % at 21.8 µM. actives 0.49% (n = 360,000);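 active means interference check ratio from 0.5 to 1.5 plus GFP to RFP signal ratio inhibition reaching or exceeding a fixed threshold, cut at about 30% in these data, passing the limit was not always enough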
MT1-MMP act inh: blockers of MT1-MMP proenzyme processing, primary screen, HT1080 RFP-PRO-GFP cells, GFP/RFP fluorescence | GFP/RFP ratio change, % at 20 µM | Matrix metalloproteinase-14 (Homo sapiens), P50281 | AID 651647, 2012 | actives 0.061% (n = 360,000) | GFP/RFP ratio fluorescence, overnight; percent of plate control window, DMSO zero;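 active means GFP/RFP ratio change of at least 30% with cell ATP level not reduced by more than half and red fluorescence within 50% of control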
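Compound: 20 µM single dose, 1% DMSO / System: HT1080 RFP-PRO-GFP cells / Controls: DMSO and RFP-L50D-GFP cell wells / Read-out basis: GFP/RFP fluorescence ratio / Schedule: overnight compound exposure at 37 °C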
Neddyl block: inhibitors of cullin neddylation, primary screen, biochemical, TR-FRET, uHTS, NAE and Ubc12; NEDD8-conjugating enzyme Ubc12 (Homo sapiens) + NEDD8-activating enzyme E1 regulatory …; calls only at 25 µM; actives 0.58% (n = 360,000); AID 651699, 2012; in the data active means inhibition above about 36%
proKLK7 act: proKLK7 zymogen activators, primary screen, biochemical, fluorescence intensity. activation, % at 7 µM. Kallikrein-7 (Homo sapiens), P49862. actives 0.9% (n = 370,000). purified proKLK7, EDANS-DABCYL substrate fluorescence; 100% is mature enzyme control, 0% vehicle;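 active means activation above the mean of all tested compounds plus 3 SD, computed per campaign excluding outliers beyond control limits, cut at about 13% in these data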
Target sequence (P49862 whole entry, looked up): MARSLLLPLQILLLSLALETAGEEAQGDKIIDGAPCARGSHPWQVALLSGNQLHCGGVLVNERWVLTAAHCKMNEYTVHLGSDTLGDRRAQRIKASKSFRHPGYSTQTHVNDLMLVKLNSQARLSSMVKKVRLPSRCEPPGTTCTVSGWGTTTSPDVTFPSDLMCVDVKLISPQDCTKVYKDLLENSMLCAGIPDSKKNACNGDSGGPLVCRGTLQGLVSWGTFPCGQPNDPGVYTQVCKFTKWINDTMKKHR
Tn7 DDE FP: inhibitors of Tn7 peptide binding to fibrin DD(E), primary screen, biochemical, fluorescence polarization, human fibrin, Tn7 probe; inhibition, % at 8.3 µM; AID 720508, 2013; actives 0.13% (n = 370,000); FP displacement of FITC-Tn7 peptide from fibrin DD(E); 0% = median of compound wells per plate; Fibrinogen beta chain (Homo sapiens), P02675;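 active means inhibition above the mean of compounds falling within the control limits plus 3 SD of them, cut at about 14% in these data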;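 further: 0% = plate median of compound wells and 100% = 10 µM Aha-Tn7 peptide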
Target sequence (P02675 whole entry, looked up): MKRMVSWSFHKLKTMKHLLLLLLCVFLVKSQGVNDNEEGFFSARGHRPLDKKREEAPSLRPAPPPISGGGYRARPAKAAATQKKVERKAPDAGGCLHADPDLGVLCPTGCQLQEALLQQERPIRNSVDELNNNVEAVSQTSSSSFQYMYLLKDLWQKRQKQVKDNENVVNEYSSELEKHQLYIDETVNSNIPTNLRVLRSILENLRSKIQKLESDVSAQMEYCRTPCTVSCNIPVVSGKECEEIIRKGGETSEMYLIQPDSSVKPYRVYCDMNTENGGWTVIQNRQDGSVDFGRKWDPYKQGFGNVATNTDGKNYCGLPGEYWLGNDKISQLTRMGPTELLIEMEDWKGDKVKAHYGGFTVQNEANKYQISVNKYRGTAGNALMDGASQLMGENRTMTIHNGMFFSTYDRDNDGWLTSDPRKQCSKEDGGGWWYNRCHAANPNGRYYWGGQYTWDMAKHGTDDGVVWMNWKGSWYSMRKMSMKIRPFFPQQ
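assay system = human clot-derived fibrin DD(E) complex | quantity = Fibrin-DD(E) at 2 µM final | timing = 10 min preincubation, 3 h with tracer, room temperature | signal = fluorescence polarization | measure = percent inhibition | benchmarks = high control wells with 10 µM unlabelled Aha-Tn7 peptide (full inhibition) | replicates = singlicate testing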
DDE Tn6 FP inh: inhibitors of Tn6 peptide binding to fibrin DD(E), primary screen, biochemical, fluorescence polarization, human fibrin, Tn6 probe; Fibrinogen beta chain (Homo sapiens), P02675; Fibrin DD(E) TRITC-Tn6 fluorescence polarization displacement; inhibition, % at 8.3 µM; actives 0.21% (n = 370,000);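 active means inhibition above a per-campaign cutoff: mean of compounds within control limits plus 3 SD, cut at about 15% in these data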;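 further: 0% = median of all compound wells on the plate and 100% = blocking peptide control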
MT1-MMP act val: MT1-MMP activation inhibitors, hit retest, confirmation, single concentration, fluorescence, HT1080 RFP-PRO-GFP cells | shares compounds with MT1-MMP act inh | GFP and RFP fluorescence ratio, overnight | inhibition, % at 20 µM | actives 10% (n = 200) | AID 652235, 2013;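 active means inhibition of at least 50% in the primary cell screen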
Numbers without * were called inactive; i = inactive; nt = no result shown.

SMILES | SKN-1 block | MT1-MMP act inh | Neddyl block | proKLK7 act | Tn7 DDE FP | DDE Tn6 FP inh | MT1-MMP act val
COc1c2ccoc2c(OC[C@@H](OC(C)=O)C(C)(C)O)c2oc(=O)ccc12 | -3.5 | -1.8 | i | -1.2 | -0.6 | -3.5 | nt
CC(=O)c1cccc(S(=O)(=O)N2CCC(C(=O)NC3CCCC3)CC2)c1 | 3.9 | 39.7* | i | -0.4 | -0.7 | 0.8 | 1.1
CCN1/C(=C\C=C2\C(=O)N(c3ccccc3)C(=S)N2C)Sc2ccccc21 | 64.4 | 38.7* | i | 0.0 | 2.4 | 0.4 | 28.9
O=C(NN=Cc1ccccc1O)C(O)c1ccccc1 (stereo unspecified) | -6.8 | -0.7 | nt | -62.1 | -5.2 | -8.9 | nt
CN1C(=O)/C(=C\c2cc(N=Nc3ccccc3)ccc2O)SC1=S | 3.9 | 31.9* | i | -0.6 | -1.6 | 0.7 | 82.9*
O=C(NCc1cccnc1)c1cc(S(=O)(=O)N2CCCC2)c(Cl)cc1Cl | -4.7 | 2.2 | i | -0.1 | 3.4 | -3.2 | nt
CC(=O)Nc1ccc(S(=O)(=O)NCc2ccc3[nH]c(C)cc3c2)cc1 | 20.5 | 30.7* | i | -0.7 | 1.3 | -5.7 | 17.2
COc1cc(/C=C/C(=O)O)cc(Br)c1O | -0.4 | 3.3 | i | -0.4 | -4.5 | 3.0 | nt
O=C1c2cccc(Cl)c2C(=O)c2c1cccc2N1CCCC1 | 50.2 | 46.1* | i | 0.3 | -0.5 | -4.0 | 16.2
COc1ccc(Nc2nc(-c3c[nH]c4ccccc34)cs2)cc1 | 4.0 | 33.4* | i | -0.3 | -8.2 | -13.2 | 7.5
COC(=O)CCC(=O)OC1(C)C(=O)C2=CN(CC3CC3)C(c3ccc(OC)cc3)=CC2=C(Br)C1=O (stereo unspecified) | 24.3 | 30.2* | i | nt | nt | nt | 14.5
Nc1nc(-c2ccccc2)c(N=Nc2ccccc2Cl)s1 | 48.6* | 42.4* | i | 0.9 | -11.6 | -2.2 | 47.2
COc1ccc(C(CNC(=O)c2c(C)nn(Cc3ccc(C)cc3)c2Cl)N2CCOCC2)cc1 (stereo unspecified) | -1.1 | 32.0* | i | -0.5 | 0.2 | 3.2 | 7.8
O=C(Nc1c(-c2ccc(F)cc2)nc2ccccn12)c1ccc(F)cc1 | -9.4 | -2.7 | i | 0.1 | 4.0 | 9.2 | nt
COc1cc(C(=O)Nc2ccc(O)cc2C(=O)O)ccc1OC(C)=O | 7.9 | 36.9* | i | -0.3 | 1.6 | -1.8 | 2.2
COc1cccc2c3cccc(OC)c3c3[nH]cnc3c12 | 30.5 | 12.9 | i | -0.2 | -2.9 | -12.8 | nt
COc1cccc(NC(=O)C2CCN(S(=O)(=O)c3ccc4c(c3)N(C(C)=O)CCO4)CC2)c1 | -0.3 | 2.1 | i | 1.1 | -0.1 | 9.5 | nt
COc1ccc(-c2oc3ccc(-c4ccc(OC)nc4)cc3c2C#CC2(O)CCCCC2)cc1 | 15.3 | 32.0* | nt | -1.0 | -0.8 | 3.4 | 10.0
COc1ccc(NC(C)=O)cc1NS(=O)(=O)c1cn(C)c(=O)n(C)c1=O | 5.2 | -0.1 | i | 0.3 | -5.3 | -5.0 | nt
O=C(Nc1cccc2c1[nH]c(=O)c1ccccc12)C(F)(F)F | -3.2 | 9.8 | i | -0.7 | -0.3 | -0.8 | nt
Cc1c(C2(O)CCCCC2)[nH]c2ncccc12 | 12.4 | 1.6 | i | 1.2 | -2.3 | 6.8 | nt
Cc1ccccc1N=C/C=C1\N(C)c2ccccc2C1(C)C | 16.4 | 55.8* | i | -0.6 | -1.3 | -4.5 | 7.6
c1ccc2nc(-c3nccs3)ccc2c1 | 18.1 | -3.5 | i | -0.1 | 8.8 | 5.1 | nt
Cc1cc2ccccc2n1CCNC(=O)C(C)Oc1ccccc1 (stereo unspecified) | 36.1 | 37.9* | i | 0.5 | -3.2 | 11.6 | 4.7
Cc1cc(N(CCO)CCO)ccc1N=Nc1cc(F)ccc1F | 29.4 | 33.0* | i | -0.1 | -7.5 | -3.2 | 39.0
SMILES | SKN-1 block | MT1-MMP act inh | Neddyl block | proKLK7 act | Tn7 DDE FP | DDE Tn6 FP inh | MT1-MMP act val
CN1/C(=C\C(=S)NC(=O)c2ccc([N+](=O)[O-])cc2)C(C)(C)c2ccccc21 | 22.2 | 42.2* | i | 0.0 | -4.6 | 3.6 | 10.7
Cn1c(N)c(C(=O)CSc2nc(C3CC3)n(-c3ccccc3)n2)c(=O)[nH]c1=O | 15.6 | -2.0 | i | 0.2 | -3.2 | 7.8 | nt
COc1ccc(C(=O)Nc2ccc(S(=O)(=O)NC(C)=O)cc2)cc1 | -8.5 | 0.9 | i | 0.1 | 5.7 | -3.9 | nt
O=C1Nc2ccc(S(=O)(=O)N3CCCCCC3)c3cccc1c23 | -2.7 | 2.1 | i | 1.6 | -1.7 | -3.7 | nt
O=C(NCCO)C1(c2ccc(Cl)cc2)CCCC1 | -11.7 | 1.1 | i | 0.1 | 0.8 | 4.2 | nt
CCOC(=O)C1CCCN(C(=O)c2cc3c(=O)n4ccccc4nc3s2)C1 (stereo unspecified) | 10.3 | -2.2 | nt | 8.6 | 0.2 | 4.8 | nt
CC(=O)Nc1ccc(NC(=O)c2cc(-c3cc(F)ccc3OCC3CCCO3)n[nH]2)cc1 (stereo unspecified) | -2.4 | 0.0 | nt | 0.2 | 3.7 | 1.2 | nt
O=C(O)c1cc(N=Nc2c(O)ccc3ccccc23)cc(C(=O)O)c1 | 33.4 | 32.9* | i | 0.5 | 0.3 | -10.2 | 29.6
CCOC(=O)C(C)Sc1nc2c(c(-c3cccs3)c1C#N)CCC2 (stereo unspecified) | -1.9 | -4.1 | i | -0.5 | -1.5 | 2.2 | nt
O=c1cc2oc3cc(O)c(O)cc3c(-c3ccccc3[N+](=O)[O-])c-2cc1O | -4.5 | 40.6* | i | 0.0 | 2.9 | -3.3 | 51.4*
Nc1nc2ncccc2cc1C(=O)c1c[nH]c2ccccc12 | nt | nt | nt | -0.3 | 7.6 | -4.3 | nt
Nc1ccc(-c2nc3ccccc3[nH]2)cc1 | 9.7 | 4.2 | nt | 1.0 | -8.0 | 2.5 | nt
COc1cc(OC)cc(C(=O)Nc2ccc(-c3nc4ccccc4o3)cc2)c1 | -0.7 | 30.5* | nt | -161.2 | -4.1 | 2.2 | 17.1
